# High-throughput results deposited in PubChem by Broad Institute.
# EWS-Fli inh – EWS/Fli transcriptional activity inhibition. A673 NR0B1-luciferase reporter, viability-normalised. inhibition, % at 12.6 µM. 0.67% of 350,000 active;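 active = mean inhibition of at least 50% after viability correction, with every replicate also passing that limit; inconclusive = mean reaches 50% but only one of two replicates passes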;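 note: firefly luciferase signal divided by Alamar Blue viability fluorescence both relative to DMSO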
# PGC1a acetyl inh – PGC1a acetylation modulation, inhibitor mode; inhibition, % at 15.6 µM; AID 651687; U2OS PGC1a acetylation, AlphaScreen anti-acetyl-lysine; with virally co-expressed GCN5 acetyltransferase; 0.17% of 350,000 active;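 active = every replicate shows inhibition of at least 40%; inconclusive = mean inhibition at least 40% but some replicate below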
# PAX8 inh HTS – inhibitors of PAX8 transcriptional activity in RMG-I cells; inhibition, % at 12.6 µM; 1.2% of 360,000 active; RMG-I TPO-luciferase reporter, SteadyGlo, 24 h;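 active = mean replicate inhibition at least 60% with every replicate also reaching 60%; inconclusive = only one of the two criteria is met; inactive = mean below 60% and not all replicates reaching 60%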;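 note: luciferase light reporting Pax8 driven TPO promoter activity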
# AF4-AF9 inh – inhibitors of human MLL-AF4/AF9 interaction | P42568 | AlphaScreen, biotin-AF4 peptide binding to FLAG-AF9 | inhibition, % at 10 µM | 0.47% of 350,000 active | AID 651704;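 active = every replicate reaching a set inhibition limit, whatever the replicate mean, cut at about 25% in these data; inconclusive = mean inhibition reaches that limit but some replicates miss it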
# Target sequence (P42568 whole entry, looked up): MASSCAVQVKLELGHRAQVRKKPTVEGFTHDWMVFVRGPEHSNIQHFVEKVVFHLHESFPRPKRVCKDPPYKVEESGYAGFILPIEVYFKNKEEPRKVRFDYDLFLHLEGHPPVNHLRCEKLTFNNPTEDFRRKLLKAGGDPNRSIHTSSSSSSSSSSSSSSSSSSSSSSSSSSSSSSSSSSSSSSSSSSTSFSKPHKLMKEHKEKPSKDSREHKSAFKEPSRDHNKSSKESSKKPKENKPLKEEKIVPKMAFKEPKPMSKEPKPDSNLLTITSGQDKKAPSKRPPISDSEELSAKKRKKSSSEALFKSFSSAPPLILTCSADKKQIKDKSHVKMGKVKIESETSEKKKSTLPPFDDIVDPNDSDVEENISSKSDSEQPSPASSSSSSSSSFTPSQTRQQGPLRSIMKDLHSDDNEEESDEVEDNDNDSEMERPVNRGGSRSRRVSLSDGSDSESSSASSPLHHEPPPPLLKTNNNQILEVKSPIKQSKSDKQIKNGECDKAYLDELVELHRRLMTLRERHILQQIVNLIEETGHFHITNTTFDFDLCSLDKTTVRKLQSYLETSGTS
# INS-1E GSIS act – primary screen for activators of insulin secretion dependent on glucose, INS-1E cells, GLuc reporter luminescence; INS-1E GLuc reporter insulin secretion, 2-3 h; activation, % at 16.6 µM; 0.61% of 370,000 active; AID 743287;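 active = lowest replicate activation of at least 40%, so every replicate reaches that level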
# XiGFP reactiv – activators of X-chromosome reactivation in mouse fibroblasts; XiGFP mouse fibroblasts, % GFP-positive cells imaging, 3 d; cells co-treated with 5-aza-dC sensitizer; scaled so ellipticine positive control = 100%; activation, % at 7.58 µM; 0.055% of 360,000 active;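 active = mean normalized replicate activation at least 10% and every replicate at or above 10%; inconclusive = only one of the two criteria met; inactive = mean below 10% and not all replicates reach 10%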
#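 Material: SV40-immortalized XiGFP fibroblast cells, line 68-5-11 | Buffer or medium: DMEM containing 5-aza-dC | Dosing: One concentration, pinned | Times: 3 d treatment, 15 min room-temperature fixation | Controls: Ellipticine 6 µM positive control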
# Hits are given with their value; – = inactive; ? = inconclusive; · = not tested or not shown. A selection: hits, their analogues and other compounds. The true share with any hit is near 2.1%.
SMILES,EWS-Fli inh,PGC1a acetyl inh,PAX8 inh HTS,AF4-AF9 inh,INS-1E GSIS act,XiGFP reactiv
COc1ccc2c(c1)/C(=C/c1cc(OC)c(OC)c(OC)c1)C(=O)N2,63.4,–,–,–,–,–
COc1ccc(-c2ccc(-c3noc(-c4ccco4)n3)c(OC)n2)cc1,·,–,·,·,55.4,·
COc1ccc2c3c(n(C)c2c1)[C@H](CO)N(C(=O)Nc1ccc(F)cc1)CC31CN(S(=O)(=O)c2cccc(F)c2)C1,–,–,·,–,–,–
CCCNC(=O)N1CCC2(CC1)CN(C(=O)c1ccncc1)[C@@H](CO)c1[nH]c3cc(OC)ccc3c12,–,–,·,–,–,–
COc1cccc(N2CCN(C(=O)c3ccc(CS(=O)c4ccccc4Cl)o3)CC2)c1 (centres undefined),51.3,–,93.4,–,–,–
C=C1C(=O)O[C@@H]2[C@H]1CC[C@H](C)[C@]1(O)CCC(=O)[C@@]21C,–,–,89,–,–,–
O=C1[C@@H]2Cc3c([nH]c4ccccc34)C(c3cccc(Br)c3)N2C(=O)CN1C1CCN(Cc2ccccc2)CC1 (some centres undefined),–,–,91,–,–,–
CCc1nc2n[nH]c(N)c2c2c1CCCC2,·,–,·,·,121,·
CCC(=O)Nc1ccc2c(c1)C(=O)N(C)C[C@H](OC)[C@H](C)CN(C(=O)C1CCC1)[C@H](C)CO2,–,–,·,–,–,–
C[C@@H]1CC2=C(C(=O)OC(C)(C)O2)[C@H](c2ccc(F)cc2)O1,–,·,–,–,56,–
Cc1nc(CN2CCN(C(=O)NC3(c4ccccc4)CC3)CC2)cs1,·,–,·,·,–,·
COc1ccccc1-c1ccc2c(c1)[C@@H]1[C@@H](CCN1S(=O)(=O)c1cccc(C)c1)[C@H](CO)N2,–,–,–,–,–,–
C[C@@H]1CN([C@H](C)CO)C(=O)Cc2cc(NC(=O)C3CCCCC3)ccc2O[C@@H]1CN(C)S(=O)(=O)c1ccccc1,–,–,·,–,–,–
COc1ccc2oc(=O)c(C(=O)Nc3ccccc3O)cc2c1,–,–,–,–,–,·
OC[C@@H]1[C@@H](c2ccc(C#Cc3cccnc3)cc2)[C@@H]2CN(Cc3ccccc3F)CCCCN12,–,–,–,–,–,–
Cc1ccccc1N1CN(Cc2ccco2)CNC1=S,–,·,61,–,–,–
CCC(=O)N1CCc2cc(OC)c(OC)cc2C1COc1ccccc1OC (centres undefined),–,–,–,–,48,–
COc1ccc(S(=O)(=O)N(C)C[C@H]2OCCCC[C@H](C)Oc3ccc(NS(C)(=O)=O)cc3C(=O)N([C@H](C)CO)C[C@@H]2C)cc1,–,–,–,–,–,–
COC(=O)COc1ccc(/C=N/NC(=O)c2ccc(N(Cc3ccccc3)S(C)(=O)=O)cc2)cc1,–,·,61.8,–,–,–
CC(=O)Nc1ccc2c(c1)C(=O)c1ccccc1C2=O,·,–,–,·,–,·
Cc1ccc(CN2C(=O)c3ccccc3C2c2nnnn2-c2ccc3c(c2)OCCO3)cc1 (centres undefined),–,·,–,–,–,–
O=C(CCCC(=O)c1ccccc1)NCc1ccccc1,–,–,–,–,40,–
C/C=C/c1ccc([C@H]2[C@H](CO)N(S(=O)(=O)Cc3ccccc3)C23CN(C(=O)C2CCOCC2)C3)cc1,·,·,·,·,–,–
FC(F)(F)c1cc(CCN2CCNC[C@@H]2c2ccccc2)cc(C(F)(F)F)c1,–,·,–,–,115,–
COC(=O)C[C@@H]1CC[C@@H]2[C@@H](COc3ccc(NS(=O)(=O)c4ccccc4F)cc3C(=O)N2C)O1,–,–,–,·,–,–
SMILES,EWS-Fli inh,PGC1a acetyl inh,PAX8 inh HTS,AF4-AF9 inh,INS-1E GSIS act,XiGFP reactiv
COc1ccc(C(=O)Nc2ccc3c4c(cccc24)CC3)cc1,·,86,·,·,–,·
O=[N+]([O-])c1cnn2cc(Br)cnc12,–,·,–,–,45,–
CCCNC(=O)C1(C)CCN(C(=O)c2cccc(Cl)c2)C1 (centres undefined),–,–,–,–,·,–
CCc1ccc(C2NC(=S)NC3=C2C(=O)N(c2ccccc2OC)C(c2ccc(CC)cc2)N3)cc1 (centres undefined),·,–,–,·,127,·
O=S(=O)(c1ccccc1F)N1CC[C@@H]2[C@H](CO)Nc3ccc(-c4ccccc4)cc3[C@@H]21,–,–,–,–,–,–
COc1ccc(Nc2cc(C)nc3ccccc23)cc1,–,–,·,–,42.1,·
Oc1ccc(/C=N/Nc2ccnc3cc(Cl)ccc23)c(O)c1,–,–,–,–,–,68.1
CCc1cc2c(nc1CC)CCCN2S(=O)(=O)c1ccc(OC)cc1,72,·,–,–,·,–
CCCCCN1C=CC(=C2C(=O)c3ccccc3C2=O)C=C1,91,–,99,–,–,–
C[C@H](CO)N1C[C@H](C)[C@H](CN(C)CC2CC2)OCCCC[C@H](C)Oc2ccc(NC(=O)Nc3ccc4c(c3)OCO4)cc2C1=O,·,–,–,36,·,·
CC(C)NC(=O)N(C)C[C@H]1Oc2ccc(NC(=O)Nc3ccccc3)cc2C(=O)N([C@@H](C)CO)C[C@H]1C,–,–,–,–,–,–
COc1ccc(/C=C2\SC(=NCc3ccccc3)N(Cc3ccccc3)C2=O)cc1OC,·,–,·,·,–,·
CCOC(=O)C1=C(c2ccccc2)NC(=O)NC1c1cc(Cl)c(O)c(OC)c1 (centres undefined),–,·,–,–,–,–
C[C@@H]1CN([C@H](C)CO)C(=O)c2cccc(NS(C)(=O)=O)c2O[C@@H]1CN(C)CC1CC1,–,–,–,–,–,–
C[C@H]1CCCCO[C@@H](CN(C)Cc2ccc(C(F)(F)F)cc2)[C@@H](C)CN([C@@H](C)CO)C(=O)c2cc(NS(=O)(=O)c3ccc(Cl)cc3)ccc2O1,–,–,102,–,–,–
